# Activity calls are given as the source filed them. No cut-off for these calls is given here.
# Tests used:
# [1] = test system: Trypanosoma cruzi; assay: Antitrypanosomal activity against trypomastigotes of Trypanosoma cruzi Tulahuen expressing the beta- galactosidase gene infected rat L6 cells after 96 hrs; type: functional, organism-based; conditions: L6, 96 h
# Summary of the method: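 Tulahuén trypomastigotes expressing β-galactosidase, maintained by serial passage in L6 cells. L6 cells seeded and left 24 h at 37 °C, 5% CO2, then infected at MOI 3 for 48 h. Compound exposure 96 h, benznidazole control. CPRG with 0.3% Nonidet P-40 added, absorbance at 530 nm after 4−6 h. IC50 taken from % inhibition curve; mean of at least two assays.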
# [2] = Elimination half life in Sprague-Dawley rat at 4.8 mg/kg, iv; type: ADME, organism-based; set-up: dose 4.8 mg/kg, route intravenous; conditions: in vivo, read-out: beta t1/2 (converted)
# Summary of the method: (§1)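 Overnight-fasted male Sprague–Dawley rats (272–320 g), n = 2 per route. IV dose given as a 10 min jugular infusion in aqueous solution; oral dose by gavage as aqueous suspension. Arterial blood taken via carotid cannula up to 24 h. Plasma measured by LC-MS after acetonitrile precipitation. Noncompartmental analysis. Blood clearance = plasma clearance divided by in vitro blood/plasma ratio. Bioavailability from mean dose-normalised AUC0–inf, oral versus IV.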
# [3] = Blood Clearance in Sprague-Dawley rat at 4.8 mg/kg, iv; type: ADME, organism-based; set-up: dose 4.8 mg/kg, route intravenous; conditions: whole blood; summary of the method: as §1
# [4] = Apparent volume of distribution at steady state in Sprague-Dawley rat at 4.8 mg/kg, iv; type: ADME, organism-based; set-up: dose 4.8 mg/kg, route intravenous; conditions: in vivo, read-out: Vdss(app); summary of the method: as §1
# [5] = Kinetic solubility of the compound at pH 6.5 by nephelometric analysis; type: physicochemical; conditions: buffer, read-out: Kinetic_solubility
# [6] = molecular target: CYP3A4/5 (Homo sapiens, UniProt P08684+P20815); assay: Inhibition of CYP3A4/5 in human liver microsomes; type: ADME, Microsome
# [7] = Oral bioavailability in Sprague-Dawley rat at 15.7 mg/kg; type: ADME, organism-based; conditions: in vivo; summary of the method: as §1
# [8] = Plasma concentration in Swiss mouse at 10 mg/kg, po after 1 hr; type: ADME, organism-based; set-up: dose 10 mg/kg, route oral
# Summary of the method: (§2)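 Nonfasted male Swiss outbred mice (23.8–39.9 g), fed throughout. Dosed by oral gavage as solution or suspension in aqueous vehicle. Plasma assayed by LC-MS against blank-plasma standards after acetonitrile precipitation; LLOQ 0.001–0.015 μM.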
# [9] = Oral bioavailability in Sprague-Dawley rat at 15.2 mg/kg; type: ADME, organism-based; conditions: in vivo; summary of the method: as §1
# [10] = Plasma concentration in Swiss mouse at 50 mg/kg, po after 24 hrs; type: ADME, organism-based; set-up: dose 50 mg/kg, route oral; summary of the method: as §2
# [11] = Therapeutic index, ratio of IC50 for rat L6 cells to IC50 for trypomastigotes of Trypanosoma cruzi Tulahuen; type: cell-based; conditions: read-out: Ratio IC50
# [12] = Plasma concentration in Swiss mouse at 100 mg/kg, po after 8 hrs; type: ADME, organism-based; set-up: dose 100 mg/kg, route oral
# Summary of the method: (§3)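 Nonfasted male Swiss Outbred mice weighing 23.8−39.9 g, with food and water freely available, dosed by oral gavage as an aqueous solution or suspension. Plasma proteins precipitated with acetonitrile and compound quantified by LC-MS against standards made in blank mouse plasma. Lower limit of quantitation 0.001−0.015 μM.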
# [13] = Plasma concentration in Swiss mouse at 20 mg/kg, po after 1 hr; type: ADME, organism-based; set-up: dose 20 mg/kg, route oral; summary of the method: as §2
# [14] = test system: Trypanosoma cruzi; assay: Antitrypanosomal activity against trypomastigotes of Trypanosoma cruzi Tulahuen infected in Swiss mouse model of chagas disease assessed as decrease in parasite level in blood at 20 mg/kg, po administered 8 days after post infection qd for 5 days; set-up: scale not given: the % may be the effect or the level left
# [15] = Elimination half life in Sprague-Dawley rat at 4.2 mg/kg, iv; type: ADME, organism-based; set-up: dose 4.2 mg/kg, route intravenous; conditions: in vivo, read-out: beta t1/2 (converted); summary of the method: as §1
# [16] = Apparent volume of distribution at steady state in Sprague-Dawley rat at 4.2 mg/kg, iv; type: ADME, organism-based; set-up: dose 4.2 mg/kg, route intravenous; conditions: in vivo, read-out: Vdss(app); summary of the method: as §1
# [17] = Plasma concentration in Swiss mouse at 20 mg/kg, po after 8 hrs; type: ADME, organism-based; set-up: dose 20 mg/kg, route oral; summary of the method: as §2
# [18] = test system: Trypanosoma cruzi; assay: Antitrypanosomal activity against trypomastigotes of Trypanosoma cruzi Tulahuen infected in Swiss mouse model of chagas disease assessed as increase of host survival at 20 mg/kg, po administered 8 days after post infection qd for 5 days; type: functional, organism-based; set-up: dose 20 mg/kg
# [19] = test system: Trypanosoma cruzi; assay: Antitrypanosomal activity against trypomastigotes of Trypanosoma cruzi Tulahuen infected in Swiss mouse model of chagas disease assessed as decrease in parasite level in blood at 50 mg/kg, po administered 8 days after post infection qd for 5 days; type: functional; set-up: scale not given: the % may be the effect or the level left
# Summary of the method: (§4)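 Female outbred Swiss mice, about 8 weeks old, infected ip with Tulahuén parasites; five mice per group. Daily dosing starts day 8 post-infection. Oral doses given by gavage in HPMC vehicle (0.5% HPMC, 0.4% Tween 80, 0.5% benzyl alcohol); ip doses in PBS with 0.4% Tween 80 and 10% PEG400. Tail-prick blood taken days 8, 9, 12, 14, 16, 19 and 27 post-infection, red cells lysed, and live trypomastigotes counted by hemocytometer. % efficacy = (vehicle mean − treated mean)/vehicle mean × 100. Survival recorded as surviving/infected-and-treated.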
# [20] = Plasma concentration in Swiss mouse at 50 mg/kg, po after 8 hrs; type: ADME, organism-based; set-up: dose 50 mg/kg, route oral; summary of the method: as §2
# [21] = test system: L6; assay: Cytotoxicity against rat L6 cells after 72 hrs by Alamar Blue assay; type: cell-based; conditions: L6, 72 h
# Summary of the method: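 L6 rat skeletal myoblasts in RPMI 1640 with 10% FBS. Exposed to compound for 72 h, seven-point serial dilutions in triplicate. Alamar Blue read at 570 and 630 nm. IC50 is the mean of at least two assays; podophyllotoxin used as control.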
# [22] = Plasma concentration in Swiss mouse at 100 mg/kg, po after 1 hr; type: ADME, organism-based; set-up: dose 100 mg/kg, route oral; summary of the method: as §3
# [23] = test system: Trypanosoma cruzi; assay: Antitrypanosomal activity against trypomastigotes of Trypanosoma cruzi Tulahuen infected in Swiss mouse model of chagas disease assessed as increase of host survival at 50 mg/kg, po administered 8 days after post infection qd for 5 days; type: functional, organism-based; set-up: dose 50 mg/kg
# [24] = Plasma concentration in Swiss mouse at 50 mg/kg, po after 1 hr; type: ADME, organism-based; set-up: dose 50 mg/kg, route oral; summary of the method: as §2
# [25] = test system: Trypanosoma cruzi; assay: Antitrypanosomal activity against trypomastigotes of Trypanosoma cruzi Tulahuen infected in Swiss mouse model of chagas disease assessed as decrease in parasite level in blood at 100 mg/kg, po administered 8 days after post infection qd for 5 days; type: functional; set-up: scale not given: the % may be the effect or the level left
# [26] = Plasma concentration in Swiss mouse at 10 mg/kg, po after 8 hrs; type: ADME, organism-based; set-up: dose 10 mg/kg, route oral; summary of the method: as §2
# [27] = Blood Clearance in Sprague-Dawley rat at 4.2 mg/kg, iv; type: ADME, organism-based; set-up: dose 4.2 mg/kg, route intravenous; conditions: whole blood; summary of the method: as §1
# [28] = test system: Trypanosoma cruzi; assay: Antitrypanosomal activity against trypomastigotes of Trypanosoma cruzi Tulahuen infected immunosuppressed Swiss mouse assessed as level of parasite in blood at 20 mg/kg, po administered 8 day after post infection qd for 20 days measured after 3 cycles of immunosuppression; type: functional, organism-based; set-up: dose 20 mg/kg
# [29] = test system: Trypanosoma cruzi; assay: Antitrypanosomal activity against trypomastigotes of Trypanosoma cruzi Tulahuen infected immunosuppressed Swiss mouse assessed as level of parasite in blood at 50 mg/kg, po administered after 2 cycles of immunosuppression qd for 10 days; type: functional, organism-based; set-up: dose 50 mg/kg
# [30] = test system: Trypanosoma cruzi; assay: Antitrypanosomal activity against trypomastigotes of Trypanosoma cruzi Tulahuen infected in Swiss mouse model of chagas disease assessed as decrease in parasite level in blood at 50 mg/kg, po administered 8 day after post infection qd for 10 days; type: functional, organism-based; set-up: dose 50 mg/kg
# [31] = test system: Trypanosoma cruzi; assay: Antitrypanosomal activity against trypomastigotes of Trypanosoma cruzi Tulahuen infected in Swiss mouse model of chagas disease assessed as decrease in parasite level in blood at 20 mg/kg, po administered 8 day after post infection qd for 20 days; type: functional; set-up: scale not given: the % may be the effect or the level left; summary of the method: as §4
# [32] = test system: Trypanosoma cruzi; assay: Antitrypanosomal activity against trypomastigotes of Trypanosoma cruzi Tulahuen infected in Swiss mouse model of chagas disease assessed as level of parasite in blood at 20 mg/kg, po qd for 20 days measured after 30 day; type: functional, organism-based; set-up: dose 20 mg/kg
# Summary of the method: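 Female Swiss mice infected ip with Tulahuén parasites; oral gavage dosing in HPMC vehicle, daily from day 8 post-infection. Dosing is followed by 10 days without compound. If blood is then parasite-free, mice receive cyclophosphamide ip 50 mg/kg/day, up to three cycles (4 days on, 3 rest). Parasitemia counted in tail-prick blood by hemocytometer.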
# [33] = test system: Trypanosoma cruzi; assay: Antitrypanosomal activity against trypomastigotes of Trypanosoma cruzi Tulahuen infected in Swiss mouse model of chagas disease assessed as decrease in parasite level in blood at 50 mg/kg, po administered 8 day after post infection qd for 10 days measured on day 21; type: functional, organism-based; set-up: dose 50 mg/kg
# [34] = test system: Trypanosoma cruzi; assay: Antitrypanosomal activity against trypomastigotes of Trypanosoma cruzi Tulahuen infected immunosuppressed Swiss mouse assessed as level of parasite in blood at 100 mg/kg, po administered 8 day after post infection qd for 20 days measured after 3 cycles of immunosuppression; type: functional, organism-based; set-up: dose 100 mg/kg
# [35] = Blood Clearance in Sprague-Dawley rat at 5.2 mg/kg, iv; type: ADME, organism-based; set-up: dose 5.2 mg/kg, route intravenous; conditions: whole blood; summary of the method: as §1
# [36] = Apparent volume of distribution at steady state in Sprague-Dawley rat at 5.2 mg/kg, iv; type: ADME, organism-based; set-up: dose 5.2 mg/kg, route intravenous; conditions: in vivo, read-out: Vdss(app); summary of the method: as §1
# [37] = Oral bioavailability in Sprague-Dawley rat at 17.6 mg/kg; type: ADME, organism-based; conditions: in vivo; summary of the method: as §1
# [38] = Elimination half life in Sprague-Dawley rat at 5.2 mg/kg, iv; type: ADME, organism-based; set-up: dose 5.2 mg/kg, route intravenous; conditions: in vivo, read-out: beta t1/2 (converted); summary of the method: as §1
structure (smiles),measurement,setting,value
CC(C)Oc1ncc(C(O)(c2cccnc2)c2ccc(Cl)cc2F)cn1 (racemic),IC50,[1],8 nM
same,half-life,[2],11.3 h
same,clearance,[3],73.9 mL/min/kg
same,Vd,[4],9.1 L/kg
same,solubility kinetic,[5],12.5 µg/mL
same,IC50,[6],4400 nM
same,bioavailability,[7],7.4%
NC(=O)c1cccc(C(O)(c2ccc(Cl)cc2)c2cccnc2)c1 (racemic),concentration at 1 h,[8],6.8 µM
same,bioavailability,[9],95%
same,concentration at 24 h,[10],0.06 µM
same,selectivity ratio,[11],> 500
same,concentration at 8 h,[12],6.5 µM
same,concentration at 1 h,[13],10.3 µM
same,Activity,[14],0%
same,half-life,[15],6.1 h
same,IC50,[1],30 nM
same,Vd,[16],3.6 L/kg
same,concentration at 8 h,[17],1.9 µM
same,Activity,[18],Active
same,Activity,[19],65%
same,concentration at 8 h,[20],15.9 µM
same,IC50,[21],> 100000 nM
same,concentration at 1 h,[22],19.5 µM
same,Activity,[23],Active
same,concentration at 1 h,[24],13.7 µM
same,solubility kinetic,[5],50 µg/mL
same,Activity,[25],>95%
same,IC50,[6],2600 nM
same,concentration at 8 h,[26],0.4 µM
same,clearance,[27],18.9 mL/min/kg
N#Cc1ccc(C(O)(c2ccc(C(F)(F)F)cc2)c2cccnc2)cc1 (racemic),Activity,[28],Active
same,Activity,[29],inactive
same,Activity,[30],Active
same,Activity,[31],>99%
same,Activity,[32],Active
same,Activity,[33],Active
same,IC50,[1],12 nM
same,Activity,[34],Active
same,clearance,[35],24.4 mL/min/kg
same,Vd,[36],5.7 L/kg
same,bioavailability,[37],68.1%
same,half-life,[38],5.1 h
same,solubility kinetic,[5],6.3 µg/mL
same,IC50,[6],7600 nM
